Inconclusive results are not listed.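 The calls were made as follows, unless noted: active = cell viability at or below a set limit in both duplicate runs, the limit being the all-compound median minus 4 SD (cut at about 23% in these data, passing the limit was not always enough); inconclusive = no clear call, values can overlap the other calls; inactive = the rest.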
Experiments:
[1] = S. cerevisiae growth inhibition in permissive medium (OD615), pilot counter-assay for S. cerevisiae lifespan shortening project, permissive growth control (AID 705;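 active = growth inhibition above 25% in both replicates, a cutoff set 3 SD above the mean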); details: OD615, 24 h, at 10 µM, stronger effect = higher value
Summary of the method: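 System – S. cerevisiae with engineered DeaD lifespan system · Buffer or medium – SC raffinose/galactose permissive medium · Schedule – cells pre-grown 4 h, then 24 h compound exposure, 30 °C humidified · Technique – culture turbidity as optical density at 615 nm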

[2] = S. cerevisiae growth inhibition in restrictive medium, OD615, pilot screen, restrictive growth control, yeast lifespan reduction project (AID 706;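 active = growth inhibition above a set limit, 3 SD over mean compound inhibition, in both replicates, cut at about 43% in these data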;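 also: modified DeaD lifespan yeast strain shifted to restrictive glucose medium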); details: OD615, 48 h, at 10 µM, stronger effect = higher value
Summary of the method: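 Material: engineered S. cerevisiae DeaD strain / Medium: glucose-based CSMM-D restrictive medium / Compound: single dose of 10 µM compound final, 0.25% DMSO / Timing: 4 h pre-incubation, 48 h exposure at 30 °C / Technique: OD615 absorbance reading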

[3] = doxorubicin toxicity protection in MRP-1 cells – H69AR cells, CellTiter-Glo, duplicate, MRP-1 activator project, pilot screen (AID 807;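 active = viability increase at or above a cutoff of the median across tested compounds plus 3 SD, cut at about 8.5% in these data, passing the limit was not always enough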;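 also: compound pretreatment 18-22 h then 72 h combined with doxorubicin; 0% = doxorubicin alone and 100% = vehicle without doxorubicin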); details: H69AR viability with doxorubicin, CellTiter-Glo luminescence; at 10 µM; stronger effect = higher value
[4] = viability of HCT116 without oncogenic beta-catenin – human colon tumor cells, pilot screen (AID 823); details: HCT116 beta-catenin knockout viability, CellTiter-Glo, 60 h; at 10 µM; stronger effect = lower value;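 also: 0% = wells killed by 20 µM Hyamine and 100% = untreated DMSO cell wells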
[5] = viability of PTEN-null HCT116 cells – cell-based, HCT116 clonal line, CellTiter-Glo, pilot screen (AID 824;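 active = viability at or below 27.92% in each of two runs, the all-compound median minus 4 SD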;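 also: 0% = 20 µM Hyamine control and 100% = vehicle cell control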); details: HCT116 PTEN-deleted viability, 60 h, at 10 µM, stronger effect = lower value
[6] = RAM pathway blockade in budding yeast – dse1pr::URA3 reporter, 5-FOA selection, pilot screen (AID 869;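 active = inhibition over a set limit, the all-compound mean plus 3 SD, in both replicate runs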;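 also: 0% = DMSO wells with no growth and 100% = 10 µM 1-NA-PP1 with full growth; RAM network block rescues cells from 5-FOA so hits raise OD615 growth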); details: S. cerevisiae dse1pr::URA3 5-FOA growth, OD615, 2 d; at 10 µM; stronger effect = higher value; strain carries analog-sensitive mutant Cbk1 kinase
[7] = RAM signaling pathway blockade in yeast – S. cerevisiae, Pdr1DBD-CYC8 efflux-inhibited sensitized strain, primary screen (AID 1298;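 active = RAM network inhibition above 8.4% in each of two replicates, 3 SD over the compound average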;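 also: 0% = DMSO untreated cells without growth and 100% = 10 µM 1-NA-PP1 full growth; higher means more yeast growth rescued from 5-FOA killing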); details: S. cerevisiae cbk1-as DSE1-URA3 strain, 5-FOA growth OD615, 2 d; at 50 µM; stronger effect = higher value

CCOC(=O)c1ccc(Nc2nnc(C(C)(C)C)c(=O)[nH]2)cc1
inactive: growth inhibition [1] -18.6% | growth inhibition [2] -21.9% | viability increase [3] -7.93% | viability [4] 49.6% | viability [5] 43.7% | inhibition [6] 0.35% | RAM network inhibition [7] 2.06%

CCNS(=O)(=O)c1ccc(NC(=O)c2cccnc2)cc1
inactive: growth inhibition [1] 1.24% | growth inhibition [2] 8.7% | viability increase [3] 0.48% | viability [4] 95% | viability [5] 99.6% | inhibition [6] 1.61% | RAM network inhibition [7] 6.74%

CN1CCN(C(=O)c2ccc3c(c2)N(Cc2ccc(Cl)cc2)C(=O)c2ccccc2S3=O)CC1 (stereo not drawn)
inactive: growth inhibition [1] -0.89% | growth inhibition [2] -13.2% | viability increase [3] -4.61% | viability [4] 80.3% | viability [5] 83% | inhibition [6] 0.215% | RAM network inhibition [7] 1.3%

O=C(O)CC(Cn1cnnn1)c1ccccc1 (stereo not drawn)
inactive: growth inhibition [1] 3.8% | growth inhibition [2] -2.96% | viability increase [3] -0.66% | viability [4] 103% | viability [5] 101% | inhibition [6] 1.12% | RAM network inhibition [7] 2.58%

COC(=O)c1ccc(CSc2ncn[nH]2)o1
inactive: growth inhibition [1] -2.62% | growth inhibition [2] 3.27% | viability increase [3] 0.51% | viability [4] 94.7% | viability [5] 97.5% | inhibition [6] 0.395% | RAM network inhibition [7] 3.38%

COc1ccc(NC2c3ccccc3C(=O)N2Cc2ccco2)cc1OC (stereo not drawn)
inactive: growth inhibition [1] 6.53% | growth inhibition [2] 6.86% | viability increase [3] -3.63% | viability [4] 97.5% | viability [5] 89.7% | inhibition [6] 0.985% | RAM network inhibition [7] 3.72%

O=S(=O)(Nc1ccc(-c2nc3cccnc3s2)cc1)c1cccs1
inactive: growth inhibition [1] -4.44% | growth inhibition [2] -6.65% | viability increase [3] -1.73% | viability [4] 110% | viability [5] 95.6% | inhibition [6] 1.79% | RAM network inhibition [7] 3.74%

CN(C)S(=O)(=O)c1ccc(C(=O)Nc2ccc(OCC(=O)N3CCOCC3)cc2)cc1
inactive: growth inhibition [1] 0.98% | growth inhibition [2] -1.1% | viability increase [3] -1.5% | viability [4] 97.7% | viability [5] 97.9% | inhibition [6] 2.33% | RAM network inhibition [7] 0.86%

CCN1CCN(c2ncnc3c2cnn3-c2ccccc2)CC1
inactive: growth inhibition [1] -13.8% | growth inhibition [2] -7.68% | viability increase [3] 1.69% | viability [4] 102% | viability [5] 89.8% | inhibition [6] 1.7% | RAM network inhibition [7] 2.03%

CCOC(=O)N1CCC(NC(=O)CS(=O)(=O)Cc2nc(-c3ccc(C)cc3)oc2C)CC1
inactive: growth inhibition [1] -20.3% | growth inhibition [2] -37.1% | viability increase [3] 0.42% | viability [4] 75.3% | viability [5] 81.3% | inhibition [6] 0.44% | RAM network inhibition [7] 0.36%

O=C(CCn1c(=O)oc2ccccc21)N1CCN(c2ccc(F)cc2)CC1
inactive: growth inhibition [1] 2.05% | growth inhibition [2] -4.67% | viability increase [3] -0.8% | viability [4] 107% | viability [5] 102% | inhibition [6] 1.09% | RAM network inhibition [7] 3.71%

CCCCn1cc(C(C)(C)C)c(C#N)c1NC(C)=O
inactive: growth inhibition [1] -21.7% | growth inhibition [2] -4.88% | viability increase [3] -1.24% | viability [4] 97.8% | viability [5] 98.8% | inhibition [6] 1.43% | RAM network inhibition [7] 5.33%

CCOC(=O)CSc1nc2c(c(=O)n1-c1ccc(OC)cc1)SCC2
inactive: growth inhibition [1] -4.98% | growth inhibition [2] -0.425% | viability increase [3] 0.37% | viability [4] 99.5% | viability [5] 98.6% | inhibition [6] 1.04% | RAM network inhibition [7] 7.6%

CCOC(=O)N1CCN(C(=O)c2cc(C)no2)CC1
inactive: growth inhibition [1] -9.98% | growth inhibition [2] -7.27% | viability increase [3] 1.34% | viability [4] 104% | viability [5] 109% | inhibition [6] 1.04% | RAM network inhibition [7] 2.19%

Cc1cccc(NC(=O)CSc2nnc(-c3ccccc3)n2N)c1
inactive: growth inhibition [1] -0.87% | growth inhibition [2] 0.675% | viability increase [3] -1.81% | viability [4] 100% | viability [5] 98.9% | inhibition [6] 1.93% | RAM network inhibition [7] 4.31%

O=C(O)CCC(=O)NCc1ccc2[nH]c3c(c2c1)CCCC3
inactive: growth inhibition [1] -13.2% | growth inhibition [2] 3.53% | viability increase [3] 0.95% | viability [4] 101% | viability [5] 96.5% | inhibition [6] 1.51% | RAM network inhibition [7] 4.69%

COc1cccc(C2CC(c3cccc(OC)c3)n3nc(N)nc3N2)c1 (stereo not drawn)
inactive: growth inhibition [1] -4.01% | growth inhibition [2] 3.82% | viability increase [3] -2.05% | viability [4] 95.2% | viability [5] 92.6% | inhibition [6] 0.07% | RAM network inhibition [7] 2.5%

COc1ccc(C(C)=O)cc1CSc1nnc(C)s1
inactive: growth inhibition [1] -9.51% | growth inhibition [2] -8.14% | viability increase [3] -2.37% | viability [4] 96.5% | viability [5] 96.8% | inhibition [6] -0.565% | RAM network inhibition [7] 0.11%

Cc1ccc2oc3c(c(=O)c2c1)C(c1ccc(F)cc1)N(CCCN1CCOCC1)C3=O (stereo not drawn)
inactive: growth inhibition [1] -3.52% | growth inhibition [2] -0.585% | viability increase [3] -4.72% | viability [4] 91% | viability [5] 89.6% | inhibition [6] 0.595% | RAM network inhibition [7] 0.29%

COc1cc2c(cc1OC)CN(C(=O)C(C)(C)C)CC2
inactive: growth inhibition [1] -8.97% | growth inhibition [2] -7.4% | viability increase [3] 0.45% | viability [4] 105% | viability [5] 96.7% | inhibition [6] -0.13% | RAM network inhibition [7] -0.98%

Cn1c(C(=O)NCCCN2CCOCC2)cc2c(=O)n(C)c3ccccc3c21
inactive: growth inhibition [1] 0.23% | growth inhibition [2] -0.345% | viability increase [3] -4.09% | viability [4] 100% | viability [5] 91.5% | inhibition [6] 1.67% | RAM network inhibition [7] -0.72%

O=C1CSC(=O)N1CC(O)COc1ccc(Cl)cc1 (stereo not drawn)
inactive: growth inhibition [1] 0.955% | growth inhibition [2] -20.5% | viability increase [3] 3.19% | viability [4] 102% | viability [5] 91.9% | inhibition [6] 0.995% | RAM network inhibition [7] 1.1%

CCCc1nc2c(o1)CC(CC(C)SCC)CC2=O (stereo not drawn)
inactive: growth inhibition [1] -7.34% | growth inhibition [2] -1.98% | viability increase [3] -0.4% | viability [4] 101% | viability [5] 98.8% | inhibition [6] 1.36% | RAM network inhibition [7] 5.75%

O=C(c1cccc(F)c1)N1CCN=C1SCc1cccnc1
inactive: growth inhibition [1] -2.18% | growth inhibition [2] 8.84% | viability increase [3] -0.35% | viability [4] 102% | viability [5] 96.3% | inhibition [6] 0.32% | RAM network inhibition [7] 0.89%

From PubChem BioAssay
